Data set [1] deals with Pseudomonas aeruginosa. Description: Potentiation of minocycline-induced antimicrobial activity against MDR/XDR Pseudomonas aeruginosa isolate PA260-97103 harboring GyrA Thr83Ile mutant assessed as minocycline MIC50 incubated for 18 hrs by broth microdilution method (reference value: 16 microg/ml). The data set is classed as functional. The note with it: isolate PA260-97103, 18 h. In general terms: Broth dilution looks for growth in wells or tubes with falling amounts of substance.

In data set [2] the test system is Pseudomonas aeruginosa. Description: Potentiation of rifampicin-induced antibacterial activity against MDR/XDR Pseudomonas aeruginosa isolate PA262-101856 harboring GyrA T83I mutant assessed as fold reduction in rifampicin MIC at 7.5 uM incubated for 18 hrs by broth microdilution method. The data set is classed as functional. Summed up:
(§1)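 CLSI broth microdilution. Overnight cultures were set to 0.5 McFarland in saline, diluted 1:50 in Mueller-Hinton broth to a final 5 × 10^5 CFU/mL, and incubated 18 h at 37 °C against 2-fold antibiotic dilutions. A fixed adjuvant level was present throughout. MIC = lowest concentration with no visible turbidity, confirmed at 590 nm. Potentiation = fold drop in antibiotic MIC versus antibiotic alone.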

The test system of data set [3] is Pseudomonas aeruginosa. Nature of the data set: Potentiation of minocycline-induced antimicrobial activity against MDR/XDR Pseudomonas aeruginosa isolate 101885 harboring GyrA Thr83Ile mutant assessed as minocycline MIC50 incubated for 18 hrs by broth microdilution method (reference value: 16 microg/ml). The data set is classed as functional. Particulars: isolate 101885, 18 h.

Data set [4] has as its system Acinetobacter baumannii. Description: Synergistic antibacterial activity against multidrug-resistant Acinetobacter baumannii AB030 assessed as fractional inhibitory concentration index in presence of minocycline incubated for 18 hrs by broth dilution method. The format is functional.
The subject of data set [5] is Pseudomonas aeruginosa. Description: Potentiation of minocycline-induced antimicrobial activity against MDR/XDR Pseudomonas aeruginosa isolate 91433 devoid of GyrA Thr83Ile mutant assessed as minocycline MIC80 incubated for 18 hrs by broth microdilution method (reference value: 32 microg/ml). The format is functional. The note with it: isolate 91433, 18 h.
Data set [6] relates to Pseudomonas aeruginosa. Description: Potentiation of moxifloxacin-induced antibacterial activity against MDR/XDR Pseudomonas aeruginosa isolate 101243 devoid of GyrA T83I mutant assessed as fold reduction in moxifloxacin MIC at 7.5 uM incubated for 18 hrs by broth microdilution method. The format is functional. Summed up:
as §1

Data set [7] concerns Pseudomonas aeruginosa. Description: Potentiation of minocycline-induced antibacterial activity against MDR/XDR Pseudomonas aeruginosa isolate PA264-104354 harboring GyrA T83I mutant assessed as fold reduction in minocycline MIC at 7.5 uM incubated for 18 hrs by broth microdilution method. The data set is classed as functional.
Data set [8] relates to Pseudomonas aeruginosa. Description: Potentiation of minocycline-induced antimicrobial activity against MDR/XDR Pseudomonas aeruginosa isolate PA259-96918 harboring GyrA Thr83Ile mutant assessed as minocycline MIC50 incubated for 18 hrs by broth microdilution method (reference value: 16 microg/ml). The data set is classed as functional. Particulars: isolate PA259-96918, 18 h.

Data set [9] relates to Pseudomonas aeruginosa. Description: Disruption of electrical component of PMF with transmembrane chemical component increment in Pseudomonas aeruginosa PAO1 membrane assessed as increase in tetracycline uptake measured every 1 min for 30 mins by fluorescence based assay. The data set is classed as organism-based. The note with it: Bacterial membrane. Summed up: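 P. aeruginosa PAO1 was grown to OD600 0.6, washed and resuspended in 10 mM HEPES pH 7.2, then treated with varying compound concentrations plus […] tetracycline. Fluorescence (ex 405/em 535 nm) was read each minute for 30 min at room temperature. Triplicates, averaged.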

Data set [10] relates to Pseudomonas aeruginosa. Description: Potentiation of rifampicin-induced antimicrobial activity against MDR/XDR Pseudomonas aeruginosa isolate 101243 devoid of GyrA Thr83Ile mutant assessed as rifampicin MIC80 incubated for 18 hrs by broth microdilution method (reference value: 16 microg/ml). The data set is classed as functional. Particulars: isolate 101243, 18 h.
Data set [11] has as its system Pseudomonas aeruginosa. Nature of the data set: Potentiation of rifampicin-induced antimicrobial activity against MDR/XDR Pseudomonas aeruginosa isolate PA262-101856 harboring GyrA Thr83Ile mutant assessed as rifampicin MIC80 incubated for 18 hrs by broth microdilution method (reference value: 16 microg/ml). The data set is classed as functional. Particulars: isolate PA262-101856, 18 h.

Data set [12] concerns Acinetobacter baumannii. Nature of the data set: Potentiation of rifampicin-induced antibacterial activity against multidrug-resistant Acinetobacter baumannii AB030 assessed as fold reduction in rifampicin MIC at 7.5 uM incubated for 18 hrs by broth dilution method. The format is functional. Summed up: as §1
Data set [13] deals with Pseudomonas aeruginosa. Nature of the data set: Potentiation of moxifloxacin-induced antibacterial activity against wild type Pseudomonas aeruginosa PAO1 assessed as fold reduction in moxifloxacin MIC at 7.5 uM incubated for 18 hrs by broth microdilution method. The format is functional. Summed up:
as §1

Data set [14] can be described thus: Toxicity in Galleria mellonella larvae assessed as tolerability by measuring larval survival at 100 mg/kg incubated for > 96 hrs. The data set is classed as organism-based. The note with it: in vivo. Summed up:
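Uninfected G. mellonella larvae, ten per group, were injected with agent alone at 100 or 200 mg/kg. Larvae were held at 37 °C and monitored for survival for 96 h.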

Data set [15] deals with Acinetobacter baumannii. Nature of the data set: Antimicrobial activity against multidrug-resistant Acinetobacter baumannii AB110193 incubated for 18 hrs by broth dilution method. The data set is classed as functional. Particulars: AB110193, 18 h. Summed up:
(§2)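 Broth microdilution per CLSI: overnight cultures set to 0.5 McFarland in saline, diluted 1:50 in Mueller-Hinton broth to a final 5 × 10^5 CFU/mL, added to 2-fold serial dilutions, incubated 18 h at 37 °C; MIC is the lowest concentration without visible turbidity, confirmed at 590 nm.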

The test system of data set [16] is Acinetobacter baumannii. Description: Synergistic antibacterial activity against multidrug-resistant Acinetobacter baumannii AB92247 assessed as fractional inhibitory concentration index in presence of rifampicin incubated for 18 hrs by broth dilution method. The data set is classed as functional.
For data set [17], the system named is Pseudomonas aeruginosa. Nature of the data set: Antimicrobial activity against XDR Pseudomonas aeruginosa isolate PA264 infected in Galleria mellonella larvae assessed as increase in survival rate co-administered with rifampicin at 2 hrs post-inoculation measured every 6 hrs for upto 24 hrs. The format is functional, organism-based. Summed up: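 G. mellonella larvae each received an injection of about 5 CFU of PA264 (culture adjusted to 0.5 McFarland, then diluted in PBS to 5 × 10^2 CFU/mL) and were held 2 h at 37 °C. A single injection followed: rifampicin plus adjuvant at 25+25, 50+50 or 75+75 mg/kg, or PBS. Larvae were kept at 37 °C and scored every 6 h up to 24 h; no response to touch counted as dead. Total n=30 per group; Kaplan-Meier analysis.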

Data set [18] concerns Acinetobacter baumannii. Description: Antimicrobial activity against multidrug-resistant Acinetobacter baumannii AB92247 incubated for 18 hrs by broth dilution method. Particulars: AB92247, 18 h. The format is functional. Summed up:
as §2

For a further data set, the system named is Escherichia coli. Description: Antimicrobial activity against Escherichia coli ATCC 25922 incubated for 18 hrs by broth dilution method. Particulars: ATCC 25922, 18 h. The format is functional. Summed up: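 CLSI broth microdilution. Overnight cultures were adjusted to 0.5 McFarland in saline, diluted 1:50 in Mueller-Hinton broth, and inoculated at a final 5 × 10^5 CFU/mL. Compounds were tested as 2-fold serial dilutions and incubated 18 h at 37 °C. MIC was the lowest concentration with no visible turbidity, confirmed by absorbance at 590 nm.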

Data set [19] deals with Acinetobacter baumannii. Nature of the data set: Synergistic antibacterial activity against multidrug-resistant Acinetobacter baumannii ATCC 17978 assessed as fractional inhibitory concentration index in presence of minocycline incubated for 18 hrs by broth dilution method. The data set is classed as functional.
Data set [20] has as its system Pseudomonas aeruginosa. Description: Potentiation of ciprofloxacin-induced antibacterial activity against MDR/XDR Pseudomonas aeruginosa isolate 101885 harboring GyrA T83I mutant assessed as fold reduction in ciprofloxacin MIC at 9 uM incubated for 18 hrs by broth microdilution method. The format is functional.
Data set [21] relates to Pseudomonas aeruginosa. Description: Potentiation of rifampicin-induced antibacterial activity against MDR/XDR Pseudomonas aeruginosa isolate PA260-97103 harboring GyrA T83I mutant assessed as fold reduction in rifampicin MIC at 9 uM incubated for 18 hrs by broth microdilution method. The data set is classed as functional. Summed up:
as §1

Usually MIC50 stands for an inhibitory concentration at the 50% level, which refers to growth in some studies and to a panel of isolates in others. The MIC80 is the lowest concentration that inhibits either 80% of growth or 80% of the strains tested, depending on the study. The term MIC denotes the least concentration at which growth counts as inhibited.

SMILES strings stand for the structures.

With `COc1c(N2C[C@@H]3CCCN(CCCCCCCCCCCCO[C@@H]4[C@@H](O)[C@H](N)C[C@H](N)[C@H]4O[C@H]4O[C@H](CN)[C@@H](O)C[C@H]4N)[C@@H]3C2)c(F)cc2c(=O)c(C(=O)O)cn(C3CC3)c12.Cl.Cl.Cl.Cl.Cl`, the MIC50 in the data set with Pseudomonas aeruginosa [1], in the data set on Pseudomonas aeruginosa [3] and with Pseudomonas aeruginosa [8] was 0.5 µg/mL throughout. Also, the “fold change (FC)” value in the data set with Pseudomonas aeruginosa [2] is recorded as 512; in the data set on Pseudomonas aeruginosa [6] it was 32; in the data set with Pseudomonas aeruginosa [7] it was 64; in the data set with Acinetobacter baumannii [12], 32; in the data set on Pseudomonas aeruginosa [13], 8. Further, the “fractional inhibitory concentration index (FICI)” value with Acinetobacter baumannii [4] is recorded as above 1. Moreover, the MIC80 in the data set on Pseudomonas aeruginosa [5] came out at 1 µg/mL; in the data set on Pseudomonas aeruginosa [10] it was 0.13 µg/mL; with Pseudomonas aeruginosa [11] it was 0.13 µg/mL. Moreover, the Activity result in the data set on Pseudomonas aeruginosa [9] is “Dose-dependent effect”.
On to `Cl.Cl.Cl.Cl.Cl.NC[C@H]1O[C@H](O[C@H]2[C@H](OCCCCCCCCCCCCN3CCN(c4cc5c(cc4F)c(=O)c(C(=O)O)cn5C4CC4)CC3)[C@@H](O)[C@H](N)C[C@@H]2N)[C@H](N)C[C@@H]1O`, for which the results for the Activity result (in [14]; in the data set on Pseudomonas aeruginosa [17]) were “Non-Toxic” and “Dose-dependent effect”, respectively. In addition, the results for the MIC in the data set with Acinetobacter baumannii [15], against Acinetobacter baumannii [18] and against Escherichia coli were above 128 µg/mL, 128 µg/mL and 8 µg/mL, respectively. The figures for the “fractional inhibitory concentration index (FICI)” value with Acinetobacter baumannii [16] and in the data set on Acinetobacter baumannii [19] were 0.039 and 0.52, respectively.
Consider `Cl.Cl.Cl.Cl.Cl.Cl.NC[C@H]1O[C@H](O[C@H]2[C@H](OCCCCCCCCCCN3CCN(Cc4cccc5ccccc45)CC3)[C@@H](O)[C@H](N)C[C@@H]2N)[C@H](N)C[C@@H]1O`, for which the “fold change (FC)” value in the data set on Pseudomonas aeruginosa [20] came out at 8; in the data set with Pseudomonas aeruginosa [21], 64.
